Compounds with a hit are over-represented: about 0.98% of the library has one in this group of screens.
C2C12 statin: suppression of simvastatin myotoxicity | C2C12 myotubes + simvastatin, ATP luminescence, 48 h; scaled: DMSO 0, geranylgeraniol control 100 | rescue of ATP level, % at 7.49 µM | actives 0.78% (n = 330,000) | AID 602340;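 active means mean ATP rescue above about 67%, or every replicate alone reaching that limit, limit read from the data, passing the limit was not always enough; inconclusive means no clear call, values can overlap the other calls; inactive means mean under the limit and some replicate under it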;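 further: myotubes were challenged with 10 µM simvastatin during compound exposure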
PGC1a acetyl inh: lowers PGC1a acetylation signal in U2OS cells; AlphaScreen anti-acetyl-lysine; with virally co-expressed GCN5 acetyltransferase; actives 0.17% (n = 350,000); inhibition, % at 15.6 µM; AID 651687;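 active means every replicate shows inhibition of at least 40%; inconclusive means mean inhibition at least 40% but some replicate below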;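 further: 0% = neutral control wells and 100% = positive control wells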
Rtt109 Vps75: blocks Candida albicans Rtt109/Vps75 acetyltransferase activity. Q5AAJ8. purified Rtt109/Vps75, ThioGlo CoA-SH fluorescence, 4 h. inhibition, % at 34.9 µM. actives 0.16% (n = 330,000);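 active means inhibition of at least 50% in every replicate; inconclusive means best replicate reaches 50% inhibition but some replicates fall short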
Target sequence (Q5AAJ8 whole entry, looked up): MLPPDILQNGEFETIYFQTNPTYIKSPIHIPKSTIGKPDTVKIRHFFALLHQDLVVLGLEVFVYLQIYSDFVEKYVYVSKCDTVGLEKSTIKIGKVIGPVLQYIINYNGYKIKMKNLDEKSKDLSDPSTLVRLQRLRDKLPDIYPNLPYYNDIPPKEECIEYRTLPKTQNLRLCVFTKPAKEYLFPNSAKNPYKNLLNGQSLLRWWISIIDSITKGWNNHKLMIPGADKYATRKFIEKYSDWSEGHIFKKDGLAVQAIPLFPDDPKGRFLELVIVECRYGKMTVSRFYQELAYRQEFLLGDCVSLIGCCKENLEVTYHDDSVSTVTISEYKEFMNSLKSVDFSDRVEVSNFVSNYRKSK
S100A4 inh HTS: S100A4-myosin IIA interaction inhibition | actives 0.14% (n = 360,000) | S100A4/TAMRA-MyoIIA peptide fluorescence polarization | inhibition, % at 10.7 µM | P26447 | AID 652163;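 active means mean inhibition of at least 70% across replicates, with every replicate also reaching that level; inconclusive means mean inhibition reaches 70% but some replicates fall short; inactive means mean inhibition below 70%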
Target sequence (P26447 whole entry, looked up): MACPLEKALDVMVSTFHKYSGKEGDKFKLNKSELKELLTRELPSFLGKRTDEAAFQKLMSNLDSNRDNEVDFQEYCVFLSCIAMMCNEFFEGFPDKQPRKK
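Material: S100A4 monomer (human). Medium: Calcium-containing HEPES buffer, pH 7.2. Probe or stimulus: labelled myosin peptide probe, 5 nM. Compound dosing: one concentration per compound. Timing: polarization read 5 min after assay mix addition, stable 5–60 min. Benchmarks: DMSO as neutral control, TFP as positive control.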
ERAP1 inh: ERAP1 (human) enzyme inhibition; inhibition, % at 10.7 µM; actives 0.15% (n = 340,000); recombinant ERAP1, Leu-AMC fluorescence, 60 min; Q9NZ08; AID 652197;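 active means mean replicate inhibition of at least 30%, or all replicates individually reaching that 30% level; inactive means mean below 30% and not every replicate reaching it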;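 further: 0% = neutral control wells and 100% = L-leucinethiol positive control wells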
* hit, by the source's call; u = inconclusive; x = no result given; ! = repeats disagree.

SMILES | C2C12 statin | PGC1a acetyl inh | Rtt109 Vps75 | S100A4 inh HTS | ERAP1 inh
C[C@H]1CN([C@@H](C)CO)S(=O)(=O)c2ccc(-c3ccc(F)cc3)cc2O[C@H]1CN(C)S(C)(=O)=O | -17 | -24 | x | -5 | 0
S=C(c1ccccc1)N1CCN(c2ccccc2)CC1 | 13 | -1 | -2 | -4 | 1
O=C(C[C@H]1C[C@H]2c3cc(NC(=O)C4CCOCC4)ccc3O[C@H]2[C@H](CO)O1)NC1CCCC1 | -3 | 1 | x | 12 | -1
CC(C)CCNc1ncnc2c1nnn2Cc1ccccc1 | -4 | 5 | 1 | 0 | 6
CCCCCCCCCCCCCCCC[N+](C)(C)CCN(Cc1ccc(OC)cc1)c1ncccn1 | -105 | x | 88* | x | x
Cc1cc(N2CCCC2)nc(-c2ccccc2O)n1 | 115* | -9 | -1 | x | x
C[C@@H]1CN([C@@H](C)CO)C(=O)c2cc(NC(=O)NC3CCCCC3)ccc2O[C@@H](C)CCCCO[C@H]1CN(C)C(=O)c1ccccc1 | 85* | -6 | x | 9 | -1
COc1cc(NC(=S)NCc2cccnc2)c(OC)cc1Cl | x | x | 56* | -3 | -3
C[C@@H]1CN([C@H](C)CO)C(=O)Cc2cc(NC(=O)Nc3cccc4ccccc34)ccc2O[C@H]1CN(C)Cc1ccccc1 | 73* | x | x | -19 | 1
C[C@H](CO)N1C[C@H](C)[C@@H](CN(C)Cc2ccc(Cl)c(Cl)c2)Oc2ccc(NS(=O)(=O)c3ccc(F)cc3)cc2CC1=O | 112* | 3 | x | x | x
Cc1ccc(S(=O)(=O)Nc2ccc3c(c2)CC(=O)N([C@@H](C)CO)C[C@H](C)[C@H](CN(C)Cc2ccc(-c4ccccc4)cc2)O3)cc1 | 16 | 0 | x | 21 | -2
O=C(/C=C/c1ccccc1Cl)N1CCOCC1 | -2 | -19 | -3 | -3 | -4
FC(F)(F)c1cccc(-c2nnc(-c3ccccc3)c(N3CCOCC3)n2)c1 | 134* | 15 | -3 | x | x
COc1ccc2c(Cl)c(-c3nnc(SCC(=O)c4ccccc4)n3C)sc2c1 | 116* | -6 | 4 | x | x
CCCc1cc(=O)[nH]c(NCCc2ccccc2)n1 | -17 | -13 | 5 | -2 | 1
CCCC(=O)Nc1ccc2c(c1)C(=O)N(C)[C@@H]1CC[C@@H](CC(=O)NCCc3ccncc3)O[C@H]1CO2 | -20 | 1 | x | 17 | 0
COc1ccc(C(C)(O)c2nc(-c3cccs3)cs2)cc1 (stereo not drawn) | 6 | -10 | x | 182* | 2
CC(C)CC(C(=O)Nc1cccc(O)c1)N1C(=O)c2ccccc2C1=O (stereo not drawn) | 15 | x | -9 | -3 | -1
O=C(Oc1ccc(C(=S)N2CCOCC2)cc1Cl)c1ccccc1F | -1 | -3 | 0 | -1 | 0
CN(C)C(=O)c1cccc(-c2ccc3c(c2)[C@@H]2[C@@H](CCN2C(=O)C2CCC2)[C@H](CO)N3)c1 | x | x | x | -4 | -10
COc1cccc(NC(=O)N(C)C[C@@H]2OCc3ccccc3-c3c(n(C)c4ccccc34)C(=O)N([C@@H](C)CO)C[C@H]2C)c1 | x | -51 | x | -9 | 0
C[C@@H]1CN([C@@H](C)CO)C(=O)c2cc(-c3cccc(F)c3)cnc2O[C@@H]1CN(C)C(=O)c1cnccn1 | -9 | -2 | x | -2 | -1
CCNc1nc(NCc2ccccc2)nc(SCC(N)=O)n1 | 13 | 3 | 10 | 7 | 3
O=C(C[C@H]1CC[C@H]2[C@@H](COC[C@H](O)CN2Cc2cc(F)cc(F)c2)O1)NC1CCC1 | 5 | -3 | x | 4 | 1
CC(SCc1cn2cc(Cl)ccc2n1)C(=O)O (stereo not drawn) | 108* | 4 | 3 | x | x
SMILES | C2C12 statin | PGC1a acetyl inh | Rtt109 Vps75 | S100A4 inh HTS | ERAP1 inh
CC(=O)C[C@@H](O)CC(=O)[C@@H]1OC(=O)CCCCCCCCc2ccccc21 | 125* | 8 | 1 | 3 | -6
COc1ccc(-c2cn(CC[C@@H]3CC[C@@H](NC(=O)Nc4ccc(F)cc4)[C@@H](CO)O3)nn2)cc1 | x | 7 | x | 10 | -2
Cc1nnsc1NC(=O)OCc1ccc(C(F)(F)F)cc1 | 105* | 8 | -6 | x | x
COc1ccc(S(=O)(=O)Nc2ccc3c(c2)CC(=O)N([C@H](C)CO)C[C@H](C)[C@@H](CN(C)CC2CC2)O3)cc1 | 5 | 28 | x | 118* | -4
COc1ccc(CC(=O)Nc2cc(C)on2)cc1 | 137* | 3 | 0 | x | x
C[C@H](CO)N1C[C@H](C)[C@@H](CN(C)Cc2ccc(C(F)(F)F)cc2)Oc2ccc(NS(=O)(=O)c3ccc(Cl)cc3)cc2CC1=O | 112* | -11 | x | -13 | -1
CCNC(=O)C[C@@H]1CC[C@@H](NS(=O)(=O)c2ccc(F)cc2)[C@H](CO)O1 | -5 | 4 | x | 96* | -1
NC(=NCCc1c[nH]c2ccccc12)NS(=O)(=O)c1cc(F)ccc1F | 0 | 3 | 11 | 2 | 43*
C[C@H](NC(=O)[C@@H]1[C@@H](CO)[C@@H]2Cn3c(ccc(-c4cccnc4)c3=O)[C@@H]2N1C)c1ccccc1 | -3 | x | x | 2 | 0
C[C@H](CO)N1C[C@H](C)[C@@H](CN(C)C(=O)Nc2ccc(C(F)(F)F)cc2)Oc2ccc(NS(=O)(=O)c3ccc(Cl)cc3)cc2CC1=O | -27 | 15 | x | -2 | -1
CNC[C@H]1OCCCC[C@@H](C)Oc2ccc(NC(=O)C3CCCCC3)cc2C(=O)N([C@@H](C)CO)C[C@@H]1C | 34 | 12 | x | 97* | 2
CN1CCN(C(=O)C[C@@H]2CC[C@H]3[C@H](COc4ccc(NC(=O)C5CC5)cc4C(=O)N3C)O2)CC1 | -20 | 5 | x | -24 | 0
C[C@@H]1CCCCO[C@@H](CN(C)C(=O)Nc2cccc3ccccc23)[C@H](C)CN([C@@H](C)CO)C(=O)c2cc(NS(=O)(=O)c3ccc(Cl)cc3)ccc2O1 | 137* | -10 | x | 1 | -2
O=C1C[C@@H]2c3c(cccc3CN1Cc1ccc(Cl)cc1)C[C@@H](O)[C@H]2O | 119* | -8 | -3 | -1 | -2
N#Cc1ccc(S(=O)(=O)N2CCc3[nH]c4ccc(F)cc4c3C2)cc1 | 4 | 6 | 54* | 0 | -4
Fc1ccc(CSc2ncnc3nc[nH]c23)cc1 | 158* | 4 | -7 | 2 | -4
Nc1ccc(S(=O)(=O)NNC(=O)C(=O)NNc2ccccc2)cc1 | -3 | x | 17 | -3 | -2
CCOC(=O)c1c(C)sc2c1N(C(=O)CN(CC)CC)c1cc(Cl)ccc1S2 | 115* | -21 | 25 | x | x

Screening results (PubChem)
